Test results from ChEMBL document CHEMBL2321690, “New betulinic acid derivatives for bevirimat-resistant human immunodeficiency virus type-1” (J Med Chem, 2013).
pIC50: −log10 of the molar value. The source made the active and inactive calls. The calls are words filed in the database; no cut-off is given here.

Tests used:
[1] = (§1) Inhibition of wild type Human immunodeficiency virus 1 NL4-3 envelope glycoprotein gp160-mediated cell-cell fusion between virus-infected monkey COS cells to human TZM-bl cells after 24 hrs by luciferase reporter gene assay; assay type: cell-based; settings: Human immunodeficiency virus 1, NL4-3, COS
Outline: (§2)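 COS cells (1 × 10^6 cells/mL) electroporated (950 µF, 150 V) with vector expressing NL4-3 Env and tat, then cultured one day. Mixed with TZM-bl cells with inhibitor over a 1–10000 nM range. Luciferase (RLU) in fused cells read 24 h after mixing, expressed as % of no-compound fusion. Points are mean ± SD of three tests.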

[2] = system: Human immunodeficiency virus 1; experiment: Potency index, ratio of bevirimat IC50 to compound IC50 for 0.001 MOI bevirimat-resistant Human immunodeficiency virus 1 NL4-3 harboring gag V370A mutant infected in human MT4 cells; assay type: functional
[3] = system: Human immunodeficiency virus 1; experiment: Antiviral activity against 0.001 MOI bevirimat-resistant Human immunodeficiency virus 1 NL4-3 harboring gag T371 deletion mutant infected in human MT4 cells assessed as inhibition of viral replication measured 4 days post infection by ELISA; assay type: functional, organism-based; settings: Human immunodeficiency virus 1, NL4-3, MT4, 96 h
Outline: (§3)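 Mutations introduced into pNL4-3 by site-directed mutagenesis. MT4 cells infected with wild-type NL4-3 or resistant variant at 0.001 TCID50/cell in presence of graded compound concentrations. Supernatant p24 measured by ELISA on day 4 post-infection. IC50 is the concentration reducing p24 by 50%, reported as mean ± SD with the number of tests given per value.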

[4] = system: Human immunodeficiency virus 1; experiment: Antiviral activity against 0.001 MOI bevirimat-resistant Human immunodeficiency virus 1 NL4-3 harboring gag V362I mutant infected in human MT4 cells assessed as inhibition of viral replication measured 4 days post infection by ELISA; assay type: functional, organism-based; settings: Human immunodeficiency virus 1, NL4-3, MT4, 96 h; outline: as §3
[5] = system: Human immunodeficiency virus 1; experiment: Antiviral activity against 0.001 MOI wild type Human immunodeficiency virus 1 NL4-3 infected in human MT4 cells assessed as inhibition of viral replication measured 4 days post infection by ELISA; assay type: functional, organism-based; settings: Human immunodeficiency virus 1, NL4-3, MT4, 96 h; outline: as §3
COS = experiment: as §1; assay type: cell-based; outline: as §2
[6] = system: Human immunodeficiency virus 1; experiment: Antiviral activity against bevirimat-resistant Human immunodeficiency virus 1 NL4-3 harboring gag V362I mutant infected in human 293T cells assessed as inhibition of CA-SP1 cleavage measured 2 days post infection by Western blotting analysis; assay type: functional, organism-based
Outline: (§4)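 Provirus plasmids (pNL4-3/V370A, pNL4-3/V362I, with pNL4-3 alongside) transfected into 293T cells, and virus produced in presence of compound. Supernatant virus harvested two days after transfection. Western blot with anti-p24 monoclonal antibody (183-H12-5C) to detect accumulation of CA-SP1 (p25), indicating inhibited CA-SP1 cleavage.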

[7] = system: Human immunodeficiency virus 1; experiment: Antiviral activity against bevirimat-resistant Human immunodeficiency virus 1 NL4-3 harboring gag V370A mutant infected in human 293T cells assessed as inhibition of CA-SP1 cleavage measured 2 days post infection by Western blotting analysis; assay type: functional, organism-based; outline: as §4
[8] = system: Human immunodeficiency virus 1; experiment: Antiviral activity against 0.001 MOI bevirimat-resistant Human immunodeficiency virus 1 NL4-3 harboring gag V370 deletion mutant infected in human MT4 cells assessed as inhibition of viral replication measured 4 days post infection by ELISA; assay type: functional, organism-based; settings: Human immunodeficiency virus 1, NL4-3, MT4, 96 h; outline: as §3
MT4 = experiment: Cytotoxicity against human MT4 cells for 4 days; assay type: cell-based; settings: mt4, 96 h
Outline: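 MT4 cells cultured with various compound concentrations for 4 days. Viability read by a CytoTox-Glo luminescent cytotoxicity assay. CC50 is the concentration reducing viable cells by 50%.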

[9] = system: Human immunodeficiency virus 1; experiment: Antiviral activity against 0.001 MOI bevirimat-resistant Human immunodeficiency virus 1 NL4-3 harboring gag V370A mutant infected in human MT4 cells assessed as inhibition of viral replication measured 4 days post infection by ELISA; assay type: functional, organism-based; settings: Human immunodeficiency virus 1, NL4-3, MT4, 96 h; outline: as §3
[10] = system: Human immunodeficiency virus 1; experiment: Antiviral activity against wild type Human immunodeficiency virus 1 NL4-3 infected in human 293T cells assessed as inhibition of CA-SP1 cleavage measured 2 days post infection by Western blotting analysis; assay type: functional, organism-based
Outline: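 293T cells transfected with pNL4-3 proviral plasmid and cultured with compounds. Culture supernatant collected 2 days after transfection. Western blot with anti-p24 monoclonal antibody (hybridoma 183-H12-5C) detected CA-SP1 (p25) accumulation, taken as the measure of blocked CA-SP1 cleavage.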

Structure (SMILES)	pIC50 [1]	Ratio IC50 [2]	pIC50 [3]	pIC50 [4]	pIC50 [5]	inhibition (COS)	inhibition [6]	inhibition [7]	pIC50 [8]	CC50 (MT4) [nM]	pIC50 [9]	inhibition [10]
C=C(C)[C@@H]1CC[C@]2(C(=O)NCCCCCCCNC(C)=O)CC[C@]3(C)[C@H](CC[C@@H]4[C@@]5(C)CC[C@H](O)C(C)(C)[C@@H]5CC[C@]43C)[C@@H]12	7.38											
C=C(C)[C@@H]1CC[C@]2(C(=O)NCCCCCCCCC(=O)N[C@@H](CCC(N)=O)C(=O)OC)CC[C@]3(C)[C@H](CC[C@@H]4[C@@]5(C)CC[C@H](OC(=O)CC(C)(C)C(=O)O)C(C)(C)[C@@H]5CC[C@]43C)[C@@H]12		20	7.17	7.80	8.05	inactive	Active	Active	6.49	> 10000	6.80	
C=C(C)[C@@H]1CC[C@]2(C(=O)O)CC[C@]3(C)[C@H](CC[C@@H]4[C@@]5(C)CC[C@H](OC(=O)CC(C)(C)C(=O)O)C(C)(C)[C@@H]5CC[C@]43C)[C@@H]12 [BEVIRIMAT]			< 5.17	< 5.17	7.12	inactive		inactive	< 5.17	> 10000	< 5.30	Active
